# Bioassay records: PubChem BioAssay, several laboratories
# SENP8 block-1: inhibitors of human SENP8 protease | inhibition, % at 10 µM | 1.2% of 330,000 active | purified SENP8, Z-RLRGG-aminoluciferin cleavage, luminescence | Q96LD8; in the data active = inhibition above about 50%
# SENP7 inh: inhibitors of human SENP7 protease; AID 434973; inhibition, % at 5 µM; recombinant SENP7, Z-RLRGG-aminoluciferin luminescence, 40 min; Q9BQF6; 1.5% of 330,000 active;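 active = inhibition above about 50% at the single test dose, limit read from the data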;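 also: plate controls were DMSO with enzyme for no effect and no enzyme buffer wells for full effect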
# SENP1 FRET inh: SENP1 (human) catalytic domain inhibition. Q9P0U3. recombinant SENP1 catalytic domain, CyPet-SUMO1-YPet FRET cleavage. inhibition, % at 10 µM. 0.21% of 360,000 active;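 active = inhibition at least 30% at 10 µM, raw YFP signal under a set limit, fluorescence ratio 0.5 to 1.5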;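 also: 0% = enzyme with DMSO and 100% = no enzyme wells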
# Target sequence (Q9P0U3 419-644 limits assumed): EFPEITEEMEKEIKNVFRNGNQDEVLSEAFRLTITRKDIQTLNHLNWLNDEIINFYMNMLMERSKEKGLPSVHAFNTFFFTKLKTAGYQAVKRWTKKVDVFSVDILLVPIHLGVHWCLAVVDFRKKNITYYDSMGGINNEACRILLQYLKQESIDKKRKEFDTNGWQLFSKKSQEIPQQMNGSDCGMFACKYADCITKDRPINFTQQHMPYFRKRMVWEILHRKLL
#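 Material – human SENP1 catalytic domain · Input – SENP1 enzyme, 20 pM final · Compound dosing – single concentration of 10 µM compound, 0.5% DMSO final · Timing – enzyme reaction for 50 min at room temperature, dark · Measured by – FRET fluorescence in CFP and YFP emission channels · Control set – no-enzyme wells low, DMSO-plus-enzyme wells high control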
# SENP8 block-2: inhibitors of human SENP8 protease. recombinant SENP8, Nedd8 substrate fluorescence. inhibition, % at 20 µM. 0.64% of 360,000 active. Q96LD8; in the data active = inhibition mostly above about 40%, no sharp cut-off; inactive = mostly below about 27%
# Platelet DG rel: modulates dense granule release in human platelets. human platelet-rich plasma, SFLLRN dense granule ATP release, luminescence. inhibition, %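 (compounds screened at 7.5 µM in platelet-rich plasma)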. 0.22% of 300,000 active. AID 1663;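 active = mean replicate score, as percent of positive control, at or above 50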
# SENP6 inh: blocks the human protease SENP6 | 1.8% of 330,000 active | inhibition, % at 10 µM | Recombinant SENP6 catalytic domain, aminoluciferin luminescence | Q9GZR1;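 active = inhibition above about 50% at the single tested dose, limit read from the data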;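 also: plate controls were DMSO wells with enzyme for no effect and DMSO wells lacking enzyme for full effect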
# Target sequence (Q9GZR1 628-1112 limits assumed): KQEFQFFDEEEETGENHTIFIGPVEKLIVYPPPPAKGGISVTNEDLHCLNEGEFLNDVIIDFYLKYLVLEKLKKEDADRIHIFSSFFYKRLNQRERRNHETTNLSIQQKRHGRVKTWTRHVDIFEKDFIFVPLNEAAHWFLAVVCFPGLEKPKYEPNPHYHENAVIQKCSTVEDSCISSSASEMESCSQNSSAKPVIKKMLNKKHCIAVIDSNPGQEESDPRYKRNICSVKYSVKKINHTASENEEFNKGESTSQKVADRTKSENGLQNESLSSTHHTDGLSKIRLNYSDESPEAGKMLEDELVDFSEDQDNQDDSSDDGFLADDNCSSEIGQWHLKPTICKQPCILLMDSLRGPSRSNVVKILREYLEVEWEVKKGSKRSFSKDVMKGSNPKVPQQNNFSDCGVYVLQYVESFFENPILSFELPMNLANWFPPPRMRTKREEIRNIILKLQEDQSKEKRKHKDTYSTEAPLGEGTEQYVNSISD
# SENP8 conf: human SENP8 inhibition, confirmed; shares compounds with SENP7 inh; Recombinant SENP8, Z-RLRGG-aminoluciferin luminescence, 60 min; inhibition, % at 12.5 µM; 40% of 6,200 active; AID 488912;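 active = mean inhibition across replicates above about 50%, limit read from the data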
# SENP6 conf: human SENP6 inhibition, confirmed. 58% of 6,200 active. shares compounds with SENP7 inh. inhibition, % at 12.5 µM. AID 488915. recombinant SENP6, Z-RLRGG-aminoluciferin luminescence
# SENP7 confirm: confirmation of human SENP7 protease inhibitors. recombinant SENP7, Z-RLRGG-aminoluciferin luminescence, 40 min. 69% of 6,200 active. shares compounds with SENP7 inh. inhibition, % at 12.5 µM
# Casp3 SENP sel: inhibits human caspase-3 in SENP selectivity test; shares compounds with SENP7 inh; purified caspase-3, Z-DEVD-aminoluciferin luminescence, 60 min; inhibition, % at 12.5 µM; 60% of 6,200 active; AID 488918;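 active = mean inhibition above about 50%, limit read from the data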;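 also: plate controls were enzyme with DMSO for no effect and wells without caspase-3 for full effect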
# Luc interf: counter-screen for SENP inhibitors: luminescence interference; shares compounds with SENP7 inh; Pre-incubated SENP8/Z-RLRGG-aminoluciferin, luciferase luminescence interference; AID 488919; 39% of 6,200 active; inhibition, % at 12.5 µM;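 active = mean inhibition above about 50% when retested at one dose, limit read from the data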;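 also: plate controls were DMSO wells with completed reaction for no effect and substrate without enzyme for full effect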
# Active calls of the source: *; i = inactive; . = no result shown. This is a sample that favours compounds with a hit; in the whole collection about 2.6% have one here.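 The calls were made as follows, unless noted: active = mean inhibition above about 50% in the one-dose retest (limit read from the data); inactive = the rest.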
SMILES,SENP8 block-1,SENP7 inh,SENP1 FRET inh,SENP8 block-2,Platelet DG rel,SENP6 inh,SENP8 conf,SENP6 conf,SENP7 confirm,Casp3 SENP sel,Luc interf
COc1cccc(C(=O)NC2CC(C)(C)Cc3c2cnn3-c2cccc(F)c2)c1OC (stereo not drawn),-13.7,13.4,-0.8,6.4,8.1,-15.0,.,.,.,.,.
CC(C)c1ccc(C(=O)N(c2ccccn2)C(C)c2ccco2)cc1 (stereo not drawn),3.7,-7.0,1.8,10.0,-5.4,-9.4,.,.,.,.,.
Cc1ccsc1/C=N/Nc1nc(=O)[nH]nc1C,80.1*,89.4*,0.6,11.7,50.7*,91.0*,86.2*,87.4*,98.3*,95.8*,70.9*
Cc1ccc2nc(NC(=O)c3ccc(Br)o3)sc2c1,59.7*,87.1*,0.0,-226.3,1.5,72.8*,35.9,37.7,47.9,43.9,13.9
CCC(C)Nc1nc(N)c([N+](=O)[O-])c(Nc2ccccc2OC)n1 (stereo not drawn),-3.6,-5.8,0.7,22.5,-17.0,2.7,.,.,.,.,.
COC(=O)c1ccccc1N/C=C/C(=O)c1ccc(Br)cc1,4.1,52.7*,-117.2,-207.2,-9.6,66.0*,12.2,28.7,47.3,41.0,6.9
C=CCCC(=O)N1CCC(Oc2cccc(C(=O)NCc3ccccn3)c2)CC1,-5.7,-6.9,-0.4,-1.6,1.7,-12.2,.,.,.,.,.
Cc1ccc(C(=O)Nc2ccc3nccnc3c2)cc1,51.2*,73.0*,-1.0,-395.9,9.2,67.4*,56.3*,54.9*,87.2*,82.8*,27.3
CCOC(=O)c1c(NC(=O)CN2CCN(c3cccc(Cl)c3)CC2)sc(C)c1C,.,.,1.0,12.8,.,.,.,.,.,.,.
O=C(Nc1cccnc1)c1cc(-c2ccc(Br)cc2)on1,36.3,83.9*,0.7,15.0,-28.9,29.3,18.6,18.7,30.6,30.2,4.7
Cc1ccc2occ(/C=C/C(=O)O)c(=O)c2c1,33.9,32.0,0.0,-180.7,-18.5,74.1*,64.3*,58.3*,86.1*,58.5*,60.6*
O=C(c1cc(-c2cccs2)on1)N1CCc2ccccc2C1,-8.5,52.1*,-1.5,14.5,5.0,2.7,-2.8,-2.9,8.9,-0.2,-4.2
CN(C)c1ccc(CNc2nc3ccccc3n2C)cc1,.,.,0.1,19.3,.,.,.,.,.,.,.
CC(=O)N(C1=C(N2CCOCC2)C(=O)c2ccccc2C1=O)c1ccc(C(=O)O)cc1,19.3,33.9,0.3,17.5,-3.9,18.0,.,.,.,.,.
O=C(Nc1nc2ccc(Cl)cc2s1)c1ccco1,81.4*,88.7*,-0.1,-165.7,3.6,85.5*,40.6,79.7*,58.7*,85.6*,17.0
Oc1ccc(NCc2ccccc2OCc2ccccc2F)cc1,19.8,31.0,1.8,76.5*,13.8,60.1*,17.4,19.9,5.1,6.7,5.2
O=C(Nc1ccc2ccccc2n1)c1ccc(Cl)cc1,50.2*,72.2*,-0.6,-0.2,-10.8,56.1*,25.3,48.4,58.7*,59.4*,16.1
CCCCn1c(N)c(N(CCOC)C(=O)c2cccc(S(=O)(=O)N3CCCCCC3)c2)c(=O)[nH]c1=O,-2.6,4.8,-10.8,-15.9,-3.7,-0.6,.,.,.,.,.
O=[N+]([O-])c1ccc(-c2nc(=S)c3c(o2)CCCC3)cc1,-7.6,-0.3,3.4,7.7,5.5,-0.2,.,.,.,.,.
Cc1ccc(NC(=O)/C(=C\c2ccc([N+](=O)[O-])cc2)NC(=O)c2ccccc2)cc1,-1.1,-1.2,3.9,25.5,-1.9,-4.2,.,.,.,.,.
COC(=O)[C@@]12C[C@@H](CC(=O)NCc3ccc(C)o3)C(=O)N(CCc3ccc(OC)c(OC)c3)C1=CCC(C)(C)C2,.,.,1.6,17.5,.,.,.,.,.,.,.
COc1ccc2nc(NC(C)=O)sc2c1,5.1,30.9,1.9,27.6,-2.4,-4.8,.,.,.,.,.
CCCOc1cc2c(C#N)c(N3CCCC3)nc(N)c2c(N)n1,66.7*,60.8*,-23.5,i,-1.1,84.6*,38.7,74.9*,38.7,.,0.2
CCOc1ccc(C(=O)NCCc2ccccc2)cc1,51.8*,55.7*,-0.6,14.0,6.8,64.2*,59.3*,59.6*,82.0*,80.3*,33.6
COc1cccc(CSc2nc3ccccc3[nH]2)c1,77.3*,80.6*,2.4,4.6,5.2,63.7*,0.1,79.4*,95.3*,80.3*,82.5*
SMILES,SENP8 block-1,SENP7 inh,SENP1 FRET inh,SENP8 block-2,Platelet DG rel,SENP6 inh,SENP8 conf,SENP6 conf,SENP7 confirm,Casp3 SENP sel,Luc interf
CS(=O)(=O)c1ccccc1-c1csc(N2CCC(C(N)=O)CC2)n1,1.4,-6.7,.,.,.,-0.4,.,.,.,.,.
COc1cc2sc(NC(=O)c3ccco3)nc2cc1Cl,18.1,2.9,-0.6,-294.7,11.0,-31.1,.,.,.,.,.
CCCCN(CC)c1nc(N)c2c(N)nc(OCC)cc2c1C#N,66.4*,23.8,-47.5,-275.5,-0.7,67.3*,-3.3,12.9,2.2,-5.6,-5.0
O=C(c1cc(-c2ccc(Cl)c(Cl)c2)on1)N1CCCCC1,13.8,57.1*,0.1,9.7,-1.8,34.5,19.9,20.2,24.2,11.5,5.4
Cc1ccsc1C=Nc1ccc(O)cc1,8.2,37.5,4.4,97.1*,2.9,68.3*,29.0,15.5,-14.4,12.9,6.2
COc1cc(/C=C2/SC(=S)N(Cc3ccccc3)C2=O)ccc1OCC(=O)O,-11.7,-5.2,-55.5,14.3,-0.6,7.4,.,.,.,.,.
O=C(Nc1cccnc1)c1cc(-c2ccco2)on1,23.4,58.3*,-0.9,18.3,3.8,48.6,39.6,39.3,63.5*,79.0*,1.4
COc1ccccc1C(=O)Nc1nsc(-c2ccccc2)n1,27.8,53.2*,2.4,10.7,14.1,61.1*,53.8*,51.7*,74.8*,66.4*,59.3*
CC1=CCC2C(=O)N(c3cccc(C(=O)Nc4ccccc4Cl)c3)C(=O)C2C1 (stereo not drawn),-1.5,0.8,2.3,8.3,-8.3,-9.4,.,.,.,.,.
Cc1cccc(C)c1-n1nnnc1C(c1ccccc1OC(F)(F)F)N1CCN(C/C=C/c2ccccc2)CC1 (stereo not drawn),.,.,-1.2,10.9,.,.,.,.,.,.,.
Fc1ccc(Nc2ccc3ccccc3n2)c(F)c1,95.2*,98.8*,1.9,-415.4,26.2,94.9*,98.5*,99.1*,103.3*,95.1*,93.1*
CCSc1cc(N2CCCC2)nc(-c2ccc(Cl)cc2)n1,9.2,8.6,1.3,-52.9,.,7.8,.,.,.,.,.
